Published values collected from several papers.
Protocols differ between the studies behind these lines.
Target: Serine/threonine-protein kinase D1 (PRKD1, Homo sapiens, UniProt Q15139)
One construct used (Q15139 1-912): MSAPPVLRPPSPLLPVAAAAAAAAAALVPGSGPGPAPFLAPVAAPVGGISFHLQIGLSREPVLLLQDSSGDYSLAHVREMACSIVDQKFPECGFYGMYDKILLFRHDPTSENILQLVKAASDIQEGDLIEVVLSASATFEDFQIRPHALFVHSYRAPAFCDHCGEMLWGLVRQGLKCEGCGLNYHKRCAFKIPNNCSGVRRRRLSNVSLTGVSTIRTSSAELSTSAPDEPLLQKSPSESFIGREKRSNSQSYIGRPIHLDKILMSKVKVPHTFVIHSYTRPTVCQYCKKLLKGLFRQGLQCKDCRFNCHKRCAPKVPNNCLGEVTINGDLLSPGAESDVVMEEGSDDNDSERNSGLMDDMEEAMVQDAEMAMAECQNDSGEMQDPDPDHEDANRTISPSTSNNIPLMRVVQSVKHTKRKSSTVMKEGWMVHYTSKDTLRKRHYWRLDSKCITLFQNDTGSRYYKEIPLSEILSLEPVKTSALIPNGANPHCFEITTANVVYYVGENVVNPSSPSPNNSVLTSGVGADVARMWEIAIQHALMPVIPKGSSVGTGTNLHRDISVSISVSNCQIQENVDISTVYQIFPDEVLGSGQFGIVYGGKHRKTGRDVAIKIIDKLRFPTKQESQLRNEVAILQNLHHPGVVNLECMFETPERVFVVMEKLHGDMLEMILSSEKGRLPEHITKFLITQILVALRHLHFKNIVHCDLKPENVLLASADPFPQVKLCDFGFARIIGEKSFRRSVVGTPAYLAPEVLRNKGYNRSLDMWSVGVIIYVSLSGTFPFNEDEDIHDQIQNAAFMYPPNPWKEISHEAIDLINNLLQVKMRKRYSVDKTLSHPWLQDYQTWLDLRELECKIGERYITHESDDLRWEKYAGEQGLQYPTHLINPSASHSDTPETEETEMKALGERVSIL

| Compound | assay | conditions | quantity | value |
| --- | --- | --- | --- | --- |
| Cn1cncc1[C@](O)(COc1ccc(C#N)cc1-c1ccc(OC(F)(F)F)cc1)c1ccc(C#N)cc1 | cell-free assay, competition with immobilised ligand | 1 µM | remaining binding | 99% |
| Cc1nn(C)cc1-c1nc2c(N3CCN(Cc4ccc(Cl)cc4)CC3)c(Cl)cnc2[nH]1 | binding, competition with immobilised ligand | 1 µM | remaining binding | 100% |
| COc1ncccc1-c1cnn2ccc(N3CCN(C(=O)OC(C)C)CC3)nc12 | binding, competition with immobilised ligand | 1 µM | remaining binding | 100% |
| N#CC1(c2ccccn2)CCN(Cc2cc(C(=O)O)c(=O)n3ccccc23)CC1 | cell-free assay, competition with immobilised ligand | 1 µM | remaining binding | 87% |
| Nc1ncc(-c2nc(N3CCOCC3)nc(N3CCOCC3)n2)c(C(F)F)n1 | binding, competition with immobilised ligand | 10 µM | remaining binding | 80% |
| Cn1cc(-c2cccc(N3CCc4c(sc5c4CC(C)(C)C5)C3=O)c2CO)cc(Nc2ccncn2)c1=O | enzyme activity, inhibitor | 1 µM | inhibition | 2% |
| O=c1[nH]c2ccccc2n1C1CCN(Cc2ccc(-c3[nH]c4cc5ncnc5cc4nc3-c3ccccc3)cc2)CC1 | cell-free assay | 0.5 µM | remaining signal | 94.7% |
| COc1cc(Nc2ncc(F)c(Nc3ccc4c(n3)NC(=O)C(C)(C)O4)n2)cc(OC)c1OC | binding | 10 µM | inhibition | 17% |
| Cn1cc(-c2cc(F)cc(N3CCn4c(cc5c4CCCC5)C3=O)c2CO)cc(Nc2ccc(N3CCN(C4COC4)CC3)cn2)c1=O | enzyme activity, inhibitor | 0.1 µM | inhibition | 12% |
| CC(C)(C)c1cc(C=C(C#N)C#N)cc(Br)c1O | enzyme activity, inhibitor | 0.5 µM | remaining activity | 100% |
